Bioassay records: PubChem, several laboratories
ADAM10 inh – human ADAM10 inhibitors, primary screen, biochemical, QFRET, HTS | Disintegrin and metalloproteinase domain-containing protein 10 (Homo sapiens), O14672 | recombinant ADAM10, EDANS/DABCYL FRET peptide cleavage, 3 h | inhibition, % at 7 µM | 0.62% of 370,000 active;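 active = inhibition above a per-campaign cutoff equal to the mean of compounds falling between control-based bounds plus 3 SD, cut at about 20% in these data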;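 note: 0% = DMSO wells while the 100% control is not disclosed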
Target sequence (O14672 214-748 limits assumed): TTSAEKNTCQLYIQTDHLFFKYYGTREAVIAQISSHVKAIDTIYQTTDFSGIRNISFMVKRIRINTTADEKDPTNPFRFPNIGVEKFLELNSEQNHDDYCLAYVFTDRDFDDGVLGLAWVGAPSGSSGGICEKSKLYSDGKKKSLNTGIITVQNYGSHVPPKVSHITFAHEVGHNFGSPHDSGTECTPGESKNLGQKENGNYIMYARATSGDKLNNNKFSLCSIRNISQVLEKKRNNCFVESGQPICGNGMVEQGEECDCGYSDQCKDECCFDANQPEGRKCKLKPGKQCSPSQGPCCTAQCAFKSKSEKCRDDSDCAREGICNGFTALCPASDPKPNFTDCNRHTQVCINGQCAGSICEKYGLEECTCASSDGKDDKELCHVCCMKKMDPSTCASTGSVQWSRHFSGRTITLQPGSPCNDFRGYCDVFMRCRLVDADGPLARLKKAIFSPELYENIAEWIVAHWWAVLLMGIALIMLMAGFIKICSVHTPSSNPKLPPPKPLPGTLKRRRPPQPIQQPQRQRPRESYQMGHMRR
NR3A LBD binder – binders of NR3A ligand-binding domain, primary screen, biophysical, differential scanning fluorimetry, uHTS. Glutamate receptor ionotropic, NMDA 3A (GRIN3A) ligand-binding domain. NR3A LBD differential scanning fluorimetry, Tm shift; 0% = protein alone, 100% = glycine-bound protein. Tm shift relative to glycine control, % at 25 µM. 2.5% of 340,000 active. AID 1259313, 2017;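 active = melting temperature shift of at least 10% of the positive control shift, at one fixed dose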
MT1-MMP act inh – blockers of MT1-MMP proenzyme processing, primary screen, HT1080 RFP-PRO-GFP cells, GFP/RFP fluorescence. GFP/RFP ratio change, % at 20 µM. 0.061% of 360,000 active. GFP/RFP ratio fluorescence, overnight; percent of plate control window, DMSO zero;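 active = GFP/RFP ratio change of at least 30% with cell ATP level not reduced by more than half and red fluorescence within 50% of control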
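Read-out: GFP/RFP fluorescence ratio; Test system: RFP-PRO-GFP reporter HT1080 cells; Compound dosing: single-point 20 µM compound, 1% DMSO; Times: overnight compound exposure at 37 °C.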
ADAM17 inh – ADAM17 inhibitors, primary screen, biochemical, QFRET; Disintegrin and metalloproteinase domain-containing protein 17 (Homo sapiens), P78536; recombinant ADAM17, EDANS/DABCYL FRET peptide cleavage; inhibition, % at 6.95 µM; 0.83% of 370,000 active;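 active = inhibition above the mean of compounds lying between control limits plus 3 SD, set per campaign, cut at about 8.5% in these data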;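 note: 0% = DMSO-only wells as the low control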
MPTP inh – mitochondrial permeability transition pore inhibitors, primary screen, biochemical, isolated mouse mitochondria, absorbance; inhibition, % at 10 µM; 1.4% of 360,000 active; Ca2+ swelling absorbance, 30 min;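 active = inhibition of 50% or more, scaled per plate between neutral and stimulator controls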;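 note: 0% = DMSO wells given calcium and 100% = 1 mM EGTA wells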
SKN-1 inh – suppressors of acrylamide-induced Pgst-4::GFP reporter in worms, primary screen, SKN-1 inhibitor project, whole organism, uHTS, GFP/RFP fluorescence ratio, strain VP596. C. elegans VP596 Pgst-4::GFP/RFP ratio, 24 h. inhibition, % at 21.8 µM. 0.49% of 360,000 active;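 active = interference check ratio from 0.5 to 1.5 plus GFP to RFP signal ratio inhibition reaching or exceeding a fixed threshold, cut at about 30% in these data, passing the limit was not always enough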
An asterisk follows results filed as active; . = not tested or not shown. Sampled rows, rich in hits. Any-hit rate of the full collection: about 4.7%.

SMILES	ADAM10 inh	NR3A LBD binder	MT1-MMP act inh	ADAM17 inh	MPTP inh	SKN-1 inh
CCN(C(=O)CCS(=O)(=O)c1cccc2nsnc12)c1cccc(C)c1	10	0	1	4	-3	19
Oc1ccc(-c2nc3ccccc3s2)c(O)c1	-359	39*	-9	-112	11	5
COc1ccc(NS(=O)(=O)c2ccc3c(c2)NC(=O)CCS3)cc1Cl	-4	5	-7	3	0	16
Cc1ccc(NC(=O)c2ccc(COc3ccccc3[N+](=O)[O-])o2)nc1	-1	5	2	0	-1	12
CNC(=S)n1cnc(N)n1	-1	12*	-2	4	-1	6
COc1ccc(/C=N/NC(=O)c2ccc(COc3ccccc3Cl)o2)c(OC)c1C	-4	-9	5	-3	1	0
O=C(CSc1nc2ccc(Cl)cc2[nH]1)c1c[nH]c2ccccc12	8	12*	-4	4	6	10
COC(=O)c1cccc(Nc2cc(C)nc(-c3ccccc3O)n2)c1	10	17*	5	1	16	13
Cc1nnc(N/N=C/c2c[nH]c3ccccc23)[nH]c1=O	8	25*	13	-1	1	7
COc1ccc(S(=O)(=O)Nc2cccc3c2O[C@H](CN(C)C(=O)NC(C)C)[C@@H](C)CN([C@H](C)CO)C3=O)cc1	4	16*	1	0	-1	-6
CC(=O)c1cc2c(cc1NC(=O)CCc1ccccc1)OCO2	-67	5	11	-16	0	-2
O=C(NC1CCCCC1)C(c1ccc2ncccc2c1)N(Cc1cccs1)C(=O)c1cccs1 (centres undefined)	5	14*	-4	-3	0	16
Cc1cccc(C)c1NC(=O)C(c1ccccc1OC(F)(F)F)N1CCN(C/C=C/c2ccccc2)CC1 (centres undefined)	5	.	8	3	1	-2
Cc1csc(N(C(=O)c2cccc(S(=O)(=O)N(C)C)c2)c2ccccc2)n1	4	12*	-1	-2	0	2
COc1cc(C(=S)N2CCCC2)cc(OC)c1OS(=O)(=O)c1ccc(NC(C)=O)cc1	-2	-1	5	2	0	-7
COC(=O)C1=C(NC(=O)COc2ccc(Cl)cc2Cl)CCS1	5	15*	0	-1	0	3
O=C(c1cc([N+](=O)[O-])ccc1N1CCOCC1)N1CCN(c2ccccc2)CC1	-4	.	17	-1	0	14
O=CNn1cnc2c(oc3nc(-c4ccccc4)cc(-c4ccco4)c32)c1=O	-419	29*	-5	-90	2	-5
COc1ccc(-c2c(-c3ccc(O)cc3O)n[nH]c2C(F)(F)F)cc1	14	5	0	3	4	-11
COc1ccc(C)cc1NC(=O)c1cc2ccccc2o1	2	1	1	-2	12	-2
O=C(NCC1CCN(c2ccc(S(=O)(=O)N3CCOCC3)cc2)CC1)Nc1ccccc1	2	-2	2	1	0	0
C=CCn1c(SCC(=O)NC2CCCCC2)nnc1-c1sc(N)nc1C	7	0	3	-1	-2	-11
O=C(Nc1ccc2oc(=O)ccc2c1)c1ccc(-c2ccc(Cl)cc2)o1	3	27*	9	-1	4	-1
COc1ccc(C2=NOC(Cn3nc(-c4ccccc4)cc3C(=O)NCc3cccc(C(F)(F)F)c3)C2)cc1 (centres undefined)	.	-1	3	.	2	12
Cc1cc(C)n2nc(C(=O)N/N=C/c3cccc(Cl)c3)nc2n1	-1	12*	-4	0	0	7
SMILES	ADAM10 inh	NR3A LBD binder	MT1-MMP act inh	ADAM17 inh	MPTP inh	SKN-1 inh
O=C(NCCc1ccc2c(c1)OCCO2)c1cc(S(=O)(=O)N2CCCC2)ccc1Br	-2	0	-2	-4	0	0
COc1ccc(C(=O)N/N=C/c2ccc(SC)cc2)cc1	-68	10*	6	-12	-1	2
CC(=O)Nc1ccc(/C=N/Nc2nc3ccccc3s2)cc1	-19	16*	1	-14	2	4
Cc1c(NC(=O)CSc2ccc(Cl)cc2)c(=O)n(-c2ccccc2)n1C	0	-5	0	1	0	1
CCOc1nc(-c2ccncc2)nc2ccccc12	-2	-1	-7	-2	2	39*
O=C(/C=C/Nc1cccc(F)c1)c1ccco1	-6	28*	2	-1	1	35
COCC1CCN(C(=O)c2cc(COc3ccc(-n4cncn4)cc3)on2)CC1	-4	-3	2	-2	2	-19
O=C(Nc1cccc(-c2nc3ccccc3[nH]2)c1)c1cccc(NC(=O)c2ccco2)c1	-235	20*	-1	-102	1	4
O=C(c1ccncc1)N1CCc2ccccc2C1	-17	0	1	-8	0	-12
Cc1ccc(C2=NNC(c3cccc(F)c3)S2)cc1 (centres undefined)	-23	-13	-2	-10	0	35
CCCCOc1cccc(C(=O)Nc2ccc(NC(=O)c3ccco3)cc2)c1	-1	12*	1	0	-6	16
CC(=O)Nc1ccc(NC(=O)C(C)OC(=O)CN(C)S(=O)(=O)c2ccc(Cl)cc2)cc1 (centres undefined)	-2	15*	-2	-5	-3	-17
O=C(NNc1nc(-c2ccccc2)cs1)c1ccccc1	14	-1	19	6	0	34
CC(C)(C)OC(=O)N1CCC[C@H]1c1nnc(SCc2ccc(Cl)cc2Cl)o1	10	2	-5	3	-1	-10
O=C(NN=C1CCCC1)c1cccs1	3	-1	6	1	0	12
COc1ccc(/C=N/NC(=O)CCCOc2ccc(Cl)cc2Cl)cc1[N+](=O)[O-]	-6	12*	1	0	-4	-14
CC(C)c1c(C(=O)N/N=C/c2ccc(Cl)cc2Cl)nnn1-c1nonc1N	-2	7	2	1	4	7
O=C(Nc1ccc(O)c(-c2nc3ccccc3s2)c1)c1cccs1	1	26*	6	1	8	3
CCn1cc(/C=N\NC(=O)c2ccc3c(c2)c(C)c(C)n3Cc2ccccc2)c(C)n1	6	19*	1	3	-1	-5
